Measured values published in ChEMBL document CHEMBL4000256, “Light-Regulated NO Release as a Novel Strategy To Overcome Doxorubicin Multidrug Resistance” (ACS Med Chem Lett, 2017).
Active and inactive are the calls of the source. The calls are words filed in the database; no cut-off is given here.

What was measured:
Homo sapiens [1] = species on record: Homo sapiens; experiment: Inhibition of ABC transporter in 7 mW/cm'2 irradiated human M14 cells assessed as increase in nitrite release at 5 uM measured after 20 mins by Griess reagent based spectrophotometric method
Method in brief: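 M14 melanoma cells held 20 min at room temperature in PBS, either in the dark or under 400 nm light (7 mW/cm2), with 5 μM compound alone or alongside 5 μM doxorubicin. Nitrite in the supernatant measured by Griess assay, in triplicate, n = 3.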

M14 = experiment: Dark toxicity in human M14 cells assessed as increase in nitrite levels at 5 uM measured after 20 mins by Griess reagent based spectrophotometric method; type: cell-based; conditions: m14, 20 min
Homo sapiens [2] = species on record: Homo sapiens; experiment: Inhibition of Pgp in 7 mW/cm'2 irradiated human M14 cells assessed as nitration of tyrosine in pgp at 5 uM measured after 20 mins by immunoblotting
Method in brief: (§1)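 M14 melanoma cells held 20 min at room temperature in PBS under 400 nm light (7 mW/cm2) with 5 μM compound, alone or with equimolar doxorubicin. Nitrated ABC transporters (Pgp, MRP1, MRP4, BCRP) detected by immunoblot.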

[3] = biological target: T1, Multidrug resistance-associated protein 1 (Homo sapiens, UniProt P33527); experiment: Inhibition of MRP1 in 7 mW/cm'2 irradiated human M14 cells assessed as nitration of tyrosine in MRP1 at 5 uM measured after 20 mins by immunoblotting; method in brief: as §1
[4] = biological target: T2, ATP-binding cassette sub-family C member 4 (Homo sapiens, UniProt O15439); experiment: Inhibition of MRP4 in 7 mW/cm'2 irradiated human M14 cells assessed as nitration of tyrosine in MRP4 at 5 uM measured after 20 mins by immunoblotting; method in brief: as §1
T2 sequence (O15439 whole entry): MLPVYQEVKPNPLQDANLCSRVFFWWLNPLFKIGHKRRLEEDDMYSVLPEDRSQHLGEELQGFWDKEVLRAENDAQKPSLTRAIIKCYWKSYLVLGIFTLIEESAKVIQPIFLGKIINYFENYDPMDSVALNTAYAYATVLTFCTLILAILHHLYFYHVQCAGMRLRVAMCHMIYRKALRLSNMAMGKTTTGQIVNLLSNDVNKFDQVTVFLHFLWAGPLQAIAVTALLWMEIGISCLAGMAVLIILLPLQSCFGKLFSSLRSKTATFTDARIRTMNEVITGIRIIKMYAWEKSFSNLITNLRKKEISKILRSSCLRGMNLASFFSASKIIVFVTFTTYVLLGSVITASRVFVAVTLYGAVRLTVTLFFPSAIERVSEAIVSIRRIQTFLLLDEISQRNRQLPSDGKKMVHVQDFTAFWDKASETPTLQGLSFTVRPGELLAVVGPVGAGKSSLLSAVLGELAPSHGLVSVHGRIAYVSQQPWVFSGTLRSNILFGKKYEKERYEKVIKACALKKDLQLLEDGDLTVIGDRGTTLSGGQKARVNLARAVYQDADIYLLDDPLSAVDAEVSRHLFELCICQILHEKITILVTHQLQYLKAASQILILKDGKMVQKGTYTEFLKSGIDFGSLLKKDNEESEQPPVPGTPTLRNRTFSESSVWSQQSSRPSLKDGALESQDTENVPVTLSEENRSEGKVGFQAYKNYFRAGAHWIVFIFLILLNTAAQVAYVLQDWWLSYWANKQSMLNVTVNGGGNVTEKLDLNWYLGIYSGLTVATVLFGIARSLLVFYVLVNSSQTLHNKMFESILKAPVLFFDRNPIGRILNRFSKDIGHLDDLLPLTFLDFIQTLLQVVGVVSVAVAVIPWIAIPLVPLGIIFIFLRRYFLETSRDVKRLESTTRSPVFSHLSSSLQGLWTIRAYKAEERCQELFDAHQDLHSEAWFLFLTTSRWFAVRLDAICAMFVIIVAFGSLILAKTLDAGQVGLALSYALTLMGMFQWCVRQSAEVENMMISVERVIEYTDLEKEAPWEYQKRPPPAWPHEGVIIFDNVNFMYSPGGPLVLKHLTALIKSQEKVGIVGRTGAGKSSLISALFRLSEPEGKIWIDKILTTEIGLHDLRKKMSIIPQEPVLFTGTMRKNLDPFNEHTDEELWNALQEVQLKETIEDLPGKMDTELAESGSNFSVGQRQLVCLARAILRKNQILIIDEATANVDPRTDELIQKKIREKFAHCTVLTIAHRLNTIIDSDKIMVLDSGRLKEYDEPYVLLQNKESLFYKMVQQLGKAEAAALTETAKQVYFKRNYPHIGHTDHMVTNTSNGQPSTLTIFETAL

Homo sapiens [5] = species on record: Homo sapiens; experiment: Inhibition of Pgp in 7 mW/cm'2 irradiated human M14 cells assessed as reduction in P-gp ATPase activity at 5 uM measured after 20 mins by spectrophotometric method
Method in brief: (§2)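 M14 melanoma cells held 20 min at room temperature in PBS under 400 nm light (7 mW/cm2) with 5 μM compound, alone or with equimolar doxorubicin. Transporter ATPase activity then measured; n = 3.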

[6] = biological target: T1, Multidrug resistance-associated protein 1; experiment: Inhibition of MRP1 in 7 mW/cm'2 irradiated human M14 cells assessed as reduction in MRP1 ATPase activity at 5 uM measured after 20 mins by spectrophotometric method; method in brief: as §2
[7] = biological target: T2, ATP-binding cassette sub-family C member 4; experiment: Inhibition of MRP4 in 7 mW/cm'2 irradiated human M14 cells assessed as reduction in MRP4 ATPase activity at 5 uM measured after 20 mins by spectrophotometric method; method in brief: as §2
Fibroblast [8] = experiment: Cytotoxicity against 7 mW/cm'2 irradiated human fibroblasts at 5 uM measured after 20 mins by spectrophotometric method; type: cell-based
Method in brief: (§3)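 Human fibroblasts or rat H9c2 cardiomyocytes kept 20 min at room temperature in PBS, either in the dark or irradiated at λexc 400 nm, 7 mW/cm2, with or without 5 μM test agent. Cytotoxicity measured in triplicate; means ± SD, n = 3.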

H9c2 = experiment: Dark toxicity against rat H9c2 cells at 5 uM measured after 20 mins by spectrophotometric method; type: cell-based; conditions: h9c2, 20 min; method in brief: as §3
Fibroblast [9] = experiment: Dark toxicity against human fibroblasts at 5 uM measured after 20 mins by spectrophotometric method; type: cell-based; method in brief: as §3
[10] = Induction of NO release in pH 7.4 PBS irradiated with 7 mW/cm2 light at 100 uM after 0.5 hrs by Griess assay
Method in brief: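 Cell-free solution, 100 μM, in PBS (pH 7.4, 10 mM, 3% DMSO) irradiated at 400 nm (7 mW/cm2) for varying times. Nitrite generated is quantified by Griess assay.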

T1 sequence (P33527 whole entry): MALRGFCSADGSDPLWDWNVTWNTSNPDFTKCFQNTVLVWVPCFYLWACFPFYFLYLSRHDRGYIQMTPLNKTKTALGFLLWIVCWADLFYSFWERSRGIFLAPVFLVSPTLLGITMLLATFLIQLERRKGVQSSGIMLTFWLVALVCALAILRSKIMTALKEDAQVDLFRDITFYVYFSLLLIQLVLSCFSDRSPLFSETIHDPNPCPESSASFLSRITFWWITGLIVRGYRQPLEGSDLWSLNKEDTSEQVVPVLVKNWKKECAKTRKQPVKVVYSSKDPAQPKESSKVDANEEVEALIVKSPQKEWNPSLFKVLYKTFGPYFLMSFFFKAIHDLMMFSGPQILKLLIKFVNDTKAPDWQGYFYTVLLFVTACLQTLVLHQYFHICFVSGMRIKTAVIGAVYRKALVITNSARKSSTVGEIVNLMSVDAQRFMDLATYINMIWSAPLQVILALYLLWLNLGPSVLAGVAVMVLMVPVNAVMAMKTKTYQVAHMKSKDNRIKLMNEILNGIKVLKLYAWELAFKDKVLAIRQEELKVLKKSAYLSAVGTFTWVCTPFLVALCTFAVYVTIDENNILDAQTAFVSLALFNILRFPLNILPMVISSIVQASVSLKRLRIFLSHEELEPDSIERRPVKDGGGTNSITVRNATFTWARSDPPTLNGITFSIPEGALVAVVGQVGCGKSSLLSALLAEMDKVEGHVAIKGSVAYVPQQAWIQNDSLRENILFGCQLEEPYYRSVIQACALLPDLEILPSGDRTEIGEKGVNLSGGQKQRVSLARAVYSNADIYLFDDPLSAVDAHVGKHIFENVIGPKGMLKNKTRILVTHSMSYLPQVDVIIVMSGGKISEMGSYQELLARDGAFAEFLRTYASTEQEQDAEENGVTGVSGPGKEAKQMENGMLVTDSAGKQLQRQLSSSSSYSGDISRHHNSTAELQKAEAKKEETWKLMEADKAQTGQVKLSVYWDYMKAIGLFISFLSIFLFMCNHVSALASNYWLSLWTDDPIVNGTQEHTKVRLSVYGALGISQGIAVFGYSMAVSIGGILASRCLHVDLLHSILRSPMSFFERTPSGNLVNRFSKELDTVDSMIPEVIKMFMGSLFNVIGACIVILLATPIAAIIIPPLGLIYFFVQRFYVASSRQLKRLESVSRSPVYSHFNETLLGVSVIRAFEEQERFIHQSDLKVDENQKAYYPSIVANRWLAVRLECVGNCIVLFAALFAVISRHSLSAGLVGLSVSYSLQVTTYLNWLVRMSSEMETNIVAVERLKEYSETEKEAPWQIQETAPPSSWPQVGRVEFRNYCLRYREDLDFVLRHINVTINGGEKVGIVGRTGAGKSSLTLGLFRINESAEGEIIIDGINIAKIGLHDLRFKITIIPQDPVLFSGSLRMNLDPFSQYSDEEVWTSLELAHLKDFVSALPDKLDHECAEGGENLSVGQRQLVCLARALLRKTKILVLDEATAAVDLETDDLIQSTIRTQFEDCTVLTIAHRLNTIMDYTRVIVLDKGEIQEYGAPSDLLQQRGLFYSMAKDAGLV

SMILES	inhibition (Homo sapiens [1])	Activity (M14)	inhibition (Homo sapiens [2])	inhibition (INH) [3]	inhibition (INH) [4]	inhibition (Homo sapiens [5])	inhibition (INH) [6]	inhibition (INH) [7]	Activity (Fibroblast [8])	Activity (H9c2)	Activity (Fibroblast [9])	Activity [10]
NCCCNc1ccc([N+](=O)[O-])c(C(F)(F)F)c1	Active	Non-Toxic	Active	Active	Active	Active	Active	Active	Non-Toxic	Non-Toxic	Non-Toxic	Active
COc1cccc2c1C(=O)c1c(O)c3c(c(O)c1C2=O)C[C@@](O)(C(=O)COC(=O)c1ccc(C(=O)NCCCNc2ccc([N+](=O)[O-])c(C(F)(F)F)c2)cc1)C[C@@H]3O[C@H]1C[C@H](N)[C@H](O)[C@H](C)O1.Cl	Active	Non-Toxic	Active	Active	Active	Active	Active	Active	Non-Toxic	Non-Toxic	Non-Toxic	Active
